Test results from ChEMBL document CHEMBL3352430, “4-Aminopyridyl-based CYP51 inhibitors as anti-Trypanosoma cruzi drug leads with improved pharmacokinetic profile and in vivo potency” (J Med Chem, 2014).

Experiments:
Liver microsome [1] = test: Half life in human liver microsomes; type: ADME
[2] = Tmax in mouse at 50 mg/kg, po in 20% HP-beta-CD; type: ADME, organism-based; parameters: dose 50 mg/kg, route oral; details: in vivo
Outline: (§1)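 Female Swiss Webster mice, 8 weeks old, given one oral gavage dose of 50 mg/kg as a 10 mg/mL preparation in the named vehicle (20% HPβCD suspension or 20% Kolliphor). Plasma sampled at about 0.25, 0.5, 1, 2, 4, 6, 8, 12 and 24 h, n = 3 per time point. Protein precipitated with 5 volumes acetonitrile, filtered, then LC-MS/MS. Values are averages of three mice.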

[3] = Drug uptake in mouse skeletal muscle at 50 mg/kg, po in 20% Kolliphor measured at 8 hrs post dose; type: ADME, organism-based, Muscle tissue; parameters: dose 50 mg/kg, route oral; details: in vivo
Outline: (§2)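 Female Swiss Webster mice, 8 weeks old, given a single 50 mg/kg oral gavage dose in 20% HPβCD or 20% Kolliphor. Tissues taken from three mice at 2 and 8 h post dose. Homogenized by probe sonication in PBS (1:4 w/v), protein precipitated with acetonitrile, and compound measured by LC-MS/MS in μM.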

Trypanosoma cruzi [4] = test: Antitrypanosomal activity against Trypanosoma cruzi amastigotes infected in mouse C2C12 cells after 72 hrs by DAPI staining method; type: functional, organism-based; details: C2C12, 72 h
[5] = Drug uptake in mouse fat at 50 mg/kg, po in 20% HP-beta-CD measured at 8 hrs post dose; type: ADME, organism-based, Adipose tissue; parameters: dose 50 mg/kg, route oral; details: in vivo; outline: as §2
Intestine [6] = test: Drug uptake in mouse intestine at 50 mg/kg, po in 20% HP-beta-CD measured at 8 hrs post dose; type: ADME, organism-based; parameters: dose 50 mg/kg, route oral; details: in vivo; outline: as §2
Heart [7] = test: Drug uptake in mouse heart at 50 mg/kg, po in 20% HP-beta-CD measured at 8 hrs post dose; type: ADME, organism-based; parameters: dose 50 mg/kg, route oral; details: in vivo; outline: as §2
Cytochrome P450 3A4 = Cytochrome P450 3A4 (Homo sapiens, UniProt P08684); test: Inhibition of CYP3A4 in human liver microsomes at 1 uM; type: ADME
[8] = Half life in mouse at 50 mg/kg, po in 20% Kolliphor; type: ADME, organism-based; parameters: dose 50 mg/kg, route oral; details: in vivo; outline: as §1
C2C12 = test: Cytotoxicity against mouse C2C12 cells up to 10 uM; type: cell-based
Outline: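 Mouse C2C12 myoblasts infected with T. cruzi CA-I/72, then exposed at 24 h postinfection to compound at 10 μM down to 5 pM in 5-fold steps for 72 h at 37 °C. Cells fixed in paraformaldehyde, stained with DAPI and scored by automated imaging. Triplicate wells; uninfected and infected untreated wells as controls.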

[9] = Cmax in mouse at 50 mg/kg, po in 20% Kolliphor; type: ADME, organism-based; parameters: dose 50 mg/kg, route oral; details: in vivo; outline: as §1
[10] = Clearance in mouse at 50 mg/kg, po in 20% Kolliphor; type: ADME, organism-based; parameters: dose 50 mg/kg, route oral; details: in vivo; outline: as §1
Heart [11] = test: Drug uptake in mouse heart at 50 mg/kg, po in 20% Kolliphor measured at 8 hrs post dose; type: ADME, organism-based; parameters: dose 50 mg/kg, route oral; details: in vivo; outline: as §2
Cytochrome P450 2C9 = Cytochrome P450 2C9 (Homo sapiens, UniProt P11712); test: Inhibition of CYP2C9 in human liver microsomes at 1 uM; type: ADME
[12] = Tmax in mouse at 50 mg/kg, po in 20% Kolliphor; type: ADME, organism-based; parameters: dose 50 mg/kg, route oral; details: in vivo; outline: as §1
Trypanosoma cruzi [13] = test: Antitrypanosomal activity against Trypanosoma cruzi Y luc infected in mouse assessed as inhibition of parasitemia at 50 mg/kg, po bid in 20% Kolliphor administered for 4 consecutive days starting on day 3 of infection measured on day 7 post infection relative to vehicle-treated control; type: functional
Outline: (§3)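 Female Swiss Webster mice, 8 weeks old, infected ip with 10^5 T. cruzi Y luc trypomastigotes. Only mice with detectable luminescence on day 3 were treated. Compound given by oral gavage bid for four days, as a suspension in 20% HPβCD or a solution in 20% Kolliphor, five mice per group. Vehicle group and benznidazole 50 mg/kg served as controls. On day 7, mice were injected ip with 150 mg/kg d-luciferin and imaged after 5 min under isoflurane. Percent inhibition calculated against untreated mice; two-tailed paired t test.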

[14] = Clearance in mouse at 50 mg/kg, po in 20% HP-beta-CD; type: ADME, organism-based; parameters: dose 50 mg/kg, route oral; details: in vivo; outline: as §1
Liver [15] = test: Drug uptake in mouse liver at 50 mg/kg, po in 20% HP-beta-CD measured at 8 hrs post dose; type: ADME, organism-based; parameters: dose 50 mg/kg, route oral; details: in vivo; outline: as §2
[16] = target: Sterol 14-alpha demethylase (Trypanosoma cruzi (strain CL Brener), UniProt Q7Z1V1); test: Binding affinity to Trypanosoma cruzi CYP51 by UV-vis titration method; details: read-out: Kd(app)
Liver [17] = test: Half life in mouse liver microsomes; type: ADME
[18] = Drug uptake in mouse fat at 50 mg/kg, po in 20% Kolliphor measured at 8 hrs post dose; type: ADME, organism-based, Adipose tissue; parameters: dose 50 mg/kg, route oral; details: in vivo; outline: as §2
[19] = Cmax in mouse at 50 mg/kg, po in 20% HP-beta-CD; type: ADME, organism-based; parameters: dose 50 mg/kg, route oral; details: in vivo; outline: as §1
[20] = Drug uptake in mouse skeletal muscle at 50 mg/kg, po in 20% HP-beta-CD measured at 8 hrs post dose; type: ADME, organism-based, Muscle tissue; parameters: dose 50 mg/kg, route oral; details: in vivo; outline: as §2
Liver microsome [21] = test: Half life in rat liver microsomes; type: ADME
[22] = AUClast in mouse at 50 mg/kg, po in 20% Kolliphor; type: ADME, organism-based; parameters: time 0 - last, dose 50 mg/kg, route oral; details: plasma; outline: as §1
Lung [23] = test: Drug uptake in mouse lung at 50 mg/kg, po in 20% HP-beta-CD measured at 8 hrs post dose; type: ADME, organism-based; parameters: dose 50 mg/kg, route oral; details: in vivo; outline: as §2
Lung [24] = test: Drug uptake in mouse lung at 50 mg/kg, po in 20% Kolliphor measured at 8 hrs post dose; type: ADME, organism-based; parameters: dose 50 mg/kg, route oral; details: in vivo; outline: as §2
Trypanosoma cruzi [25] = test: Antitrypanosomal activity against Trypanosoma cruzi Y luc infected in mouse assessed as inhibition of parasitemia at 25 mg/kg, po bid in 20% Kolliphor administered for 4 consecutive days starting on day 3 of infection measured on day 7 post infection relative to vehicle-treated control; type: functional; outline: as §3
[26] = Half life in mouse at 50 mg/kg, po in 20% HP-beta-CD; type: ADME, organism-based; parameters: dose 50 mg/kg, route oral; details: in vivo; outline: as §1
Cytochrome P450 2D6 = Cytochrome P450 2D6 (Homo sapiens, UniProt P10635); test: Inhibition of CYP2D6 in human liver microsomes at 1 uM; type: ADME
[27] = AUClast in mouse at 50 mg/kg, po in 20% HP-beta-CD; type: ADME, organism-based, Plasma; parameters: time 0 - last, dose 50 mg/kg, route oral; details: plasma; outline: as §1
Cytochrome P450 1A2 = target: T1, Cytochrome P450 1A2 (Homo sapiens, UniProt P05177); test: Inhibition of CYP1A2 in human liver microsomes at 1 uM; type: ADME
T1 sequence (P05177 whole entry): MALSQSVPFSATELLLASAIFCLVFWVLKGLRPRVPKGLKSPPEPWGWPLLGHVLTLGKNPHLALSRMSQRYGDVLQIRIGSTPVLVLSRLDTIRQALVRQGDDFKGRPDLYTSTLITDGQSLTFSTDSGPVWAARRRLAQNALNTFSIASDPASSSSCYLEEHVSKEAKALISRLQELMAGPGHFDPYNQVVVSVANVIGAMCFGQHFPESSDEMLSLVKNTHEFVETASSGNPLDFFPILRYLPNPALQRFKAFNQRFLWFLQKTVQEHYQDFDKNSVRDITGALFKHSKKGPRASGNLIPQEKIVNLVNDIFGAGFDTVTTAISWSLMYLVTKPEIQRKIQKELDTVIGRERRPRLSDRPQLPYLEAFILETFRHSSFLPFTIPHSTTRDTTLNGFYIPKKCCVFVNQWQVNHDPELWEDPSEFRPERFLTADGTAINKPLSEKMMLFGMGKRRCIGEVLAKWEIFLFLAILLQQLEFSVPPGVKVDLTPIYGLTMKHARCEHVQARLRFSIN

Intestine [28] = test: Drug uptake in mouse intestine at 50 mg/kg, po in 20% Kolliphor measured at 8 hrs post dose; type: ADME, organism-based; parameters: dose 50 mg/kg, route oral; details: in vivo; outline: as §2
Liver [29] = test: Drug uptake in mouse liver at 50 mg/kg, po in 20% Kolliphor measured at 8 hrs post dose; type: ADME, organism-based; parameters: dose 50 mg/kg, route oral; details: in vivo; outline: as §2

Cytochrome P450 3A4, sequence (P08684 whole entry): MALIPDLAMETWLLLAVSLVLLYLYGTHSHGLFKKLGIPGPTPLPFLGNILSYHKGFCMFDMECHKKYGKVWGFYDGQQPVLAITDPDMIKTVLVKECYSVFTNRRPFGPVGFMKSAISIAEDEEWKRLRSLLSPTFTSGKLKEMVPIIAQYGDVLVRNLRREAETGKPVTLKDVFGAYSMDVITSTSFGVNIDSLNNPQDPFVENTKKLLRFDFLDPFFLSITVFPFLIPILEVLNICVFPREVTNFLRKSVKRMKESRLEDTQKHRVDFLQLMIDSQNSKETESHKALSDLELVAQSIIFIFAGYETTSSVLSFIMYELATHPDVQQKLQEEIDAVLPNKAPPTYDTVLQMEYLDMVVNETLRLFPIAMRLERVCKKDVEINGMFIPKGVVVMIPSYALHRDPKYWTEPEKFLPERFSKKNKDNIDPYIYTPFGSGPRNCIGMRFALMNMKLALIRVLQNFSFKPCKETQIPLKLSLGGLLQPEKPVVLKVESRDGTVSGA
Sterol 14-alpha demethylase, sequence (Q7Z1V1 whole entry): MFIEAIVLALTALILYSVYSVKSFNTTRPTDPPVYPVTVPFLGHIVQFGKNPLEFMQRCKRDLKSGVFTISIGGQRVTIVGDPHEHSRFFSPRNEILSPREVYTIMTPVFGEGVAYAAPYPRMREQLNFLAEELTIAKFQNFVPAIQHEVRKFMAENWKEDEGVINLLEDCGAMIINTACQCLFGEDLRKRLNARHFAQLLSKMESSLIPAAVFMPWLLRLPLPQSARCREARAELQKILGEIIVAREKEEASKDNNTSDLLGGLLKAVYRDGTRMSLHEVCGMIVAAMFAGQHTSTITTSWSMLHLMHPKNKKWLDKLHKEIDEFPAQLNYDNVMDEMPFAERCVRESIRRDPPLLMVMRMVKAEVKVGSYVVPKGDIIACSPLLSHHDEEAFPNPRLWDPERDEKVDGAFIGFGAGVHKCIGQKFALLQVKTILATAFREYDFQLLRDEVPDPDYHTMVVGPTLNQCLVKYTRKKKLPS
Cytochrome P450 2C9, sequence (P11712 whole entry): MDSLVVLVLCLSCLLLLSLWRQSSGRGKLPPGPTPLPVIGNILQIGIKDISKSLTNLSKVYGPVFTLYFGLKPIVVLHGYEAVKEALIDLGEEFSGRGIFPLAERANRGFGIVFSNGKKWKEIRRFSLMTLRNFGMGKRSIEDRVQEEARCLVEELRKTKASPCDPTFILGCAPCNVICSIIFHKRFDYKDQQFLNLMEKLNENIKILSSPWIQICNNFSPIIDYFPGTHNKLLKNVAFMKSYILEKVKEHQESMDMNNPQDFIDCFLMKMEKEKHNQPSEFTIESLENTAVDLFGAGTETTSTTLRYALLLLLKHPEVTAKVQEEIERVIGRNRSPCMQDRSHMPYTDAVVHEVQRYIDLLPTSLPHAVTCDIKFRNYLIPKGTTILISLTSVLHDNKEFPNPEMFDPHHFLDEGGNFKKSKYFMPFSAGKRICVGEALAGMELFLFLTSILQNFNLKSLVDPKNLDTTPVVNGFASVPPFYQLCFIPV
Cytochrome P450 2D6, sequence (P10635 whole entry): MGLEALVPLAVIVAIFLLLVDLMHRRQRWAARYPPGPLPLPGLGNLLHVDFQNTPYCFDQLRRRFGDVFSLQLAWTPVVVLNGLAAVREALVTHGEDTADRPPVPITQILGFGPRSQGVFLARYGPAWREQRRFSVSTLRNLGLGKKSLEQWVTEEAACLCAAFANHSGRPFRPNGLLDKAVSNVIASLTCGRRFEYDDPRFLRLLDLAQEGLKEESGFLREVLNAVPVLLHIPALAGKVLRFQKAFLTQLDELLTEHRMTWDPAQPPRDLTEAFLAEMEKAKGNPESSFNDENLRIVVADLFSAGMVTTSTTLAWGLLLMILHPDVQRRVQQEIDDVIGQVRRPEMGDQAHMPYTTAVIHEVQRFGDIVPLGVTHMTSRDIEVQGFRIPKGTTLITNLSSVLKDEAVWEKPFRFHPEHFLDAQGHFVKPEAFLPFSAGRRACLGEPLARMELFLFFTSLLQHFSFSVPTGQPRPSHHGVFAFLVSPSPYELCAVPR

Row | t1/2 (Liver microsome [1]) | Tmax [2] | Drug uptake [3] | EC50 (Trypanosoma cruzi [4]) | Drug uptake [5] | Drug uptake (Intestine [6]) | Drug uptake (Heart [7]) | inhibition (INH) (Cytochrome P450 3A4) | half-life [8] | Cmax [9] | CL/F [10] | Drug uptake (Heart [11]) | inhibition (INH) (Cytochrome P450 2C9) | Tmax [12] | CL/F [14] | Drug uptake (Liver [15]) | Kd [16] | t1/2 (Liver [17]) | Compound | Activity (C2C12) | inhibition in vivo at 50 mg/kg (Trypanosoma cruzi [13]) | also measured
1 | 0.483 h | 4.67 h | Active | 170 nM | Active | Active | Active | 9% | 3.1 h | 7.35 µM | 17.4 mL/min/kg | Active | 96% | 4.67 h | 52.5 mL/min/kg | Active | ≤ 10 nM | 0.967 h | O=C(N[C@H](Cc1c[nH]c2ccccc12)C(=O)Nc1ccncc1)c1ccc(-c2ccc(F)c(C(F)(F)F)c2)cc1F | Non-toxic | 97.4% | Drug uptake [18]: Active; Cmax [19]: 5.1 µM; Drug uptake [20]: Active; t1/2 (Liver microsome [21]): 0.45 h; AUC(0-t) [22]: 84.5 µM·h; Drug uptake (Lung [23]): Active; Drug uptake (Lung [24]): Active; inhibition in vivo at 25 mg/kg (Trypanosoma cruzi [25]): 89.1%; half-life [26]: 2.5 h; inhibition (INH) (Cytochrome P450 2D6): 36%; AUC(0-t) [27]: 26.6 µM·h; inhibition (INH) (Cytochrome P450 1A2): 2%; Drug uptake (Intestine [28]): Active; Drug uptake (Liver [29]): Active
2 | 0.467 h | 2.67 h | Active | 78 nM | Active | Active | Active | 29% | 16.8 h | 17.8 µM | 9.28 mL/min/kg | Active | 93% | 0.75 h | 44.4 mL/min/kg | Active | 16 nM | 0.9 h | O=C(N[C@H](Cc1c[nH]c2ccccc12)C(=O)Nc1ccncc1)c1ccc(-c2ccc(F)c(Cl)c2)cc1F | Non-toxic | 85.2% | Drug uptake [18]: Active; Cmax [19]: 5.88 µM; Drug uptake [20]: Active; t1/2 (Liver microsome [21]): 0.417 h; AUC(0-t) [22]: 153 µM·h; Drug uptake (Lung [23]): Active; Drug uptake (Lung [24]): Active; inhibition in vivo at 25 mg/kg (Trypanosoma cruzi [25]): 56.7%; half-life [26]: 5.17 h; inhibition (INH) (Cytochrome P450 2D6): 29%; AUC(0-t) [27]: 30.2 µM·h; inhibition (INH) (Cytochrome P450 1A2): 2%; Drug uptake (Intestine [28]): Active; Drug uptake (Liver [29]): Active
